The data set can be described thus: Toxicity liver stage against HepG2, at 10uM. Format: cell-based. More on the design: test concentration 10 uM, cell line HepG2-A16-CD81EGFP. Particulars: human, HepG2-A16-CD81EGFP cells; read-out: INHIBITION
In outline: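 Uninfected HepG2-A16-CD81EGFP cells, 3 × 10^3 per well, 1536-well, plated on prespotted compound at 10 μM final, parasite-free screening media added to match infected plates; puromycin 10 μM positive, DMSO 0.5% negative; run in parallel with 48 h PbLuc assay at 37 °C, 5% CO2; viability by CellTiter-Glo luminescence, normalized to controls.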

For `COc1ccc(CNC(=O)c2nc3c(s2)CCN(C(C)=O)CC3)cc1`, the cytotoxicity at 10 µM is -76.6%.

As to `Cc1ccc(-c2nc(CCNC(=O)NC3CCN(C)CC3)co2)cc1`, the cytotoxicity at 10 µM was -6.71%. Then `O=C(O)C(c1ccc2c(c1)OCO2)N1CCCCCC1` (configuration not stated), with -0.293%. As to `CC(COc1ccccc1)NCc1nncn1C1CCCCC1` (configuration not stated), the cytotoxicity at 10 µM was -4.23%. In the case of `CNCc1n[nH]c(=O)n1-c1cccc(Cl)c1Cl`, the cytotoxicity at 10 µM amounted to 0.396%.

Take `CS(=O)(=O)NCc1cncc2c1CCN(CC1CCOC1)C2` (configuration not stated): the cytotoxicity at 10 µM was found to be 12.7%. The same measure for `O=C(NCCCn1cccn1)C1(c2ccccc2)CCOCC1`: 5.78%. Then `CCCN(CCC)Cc1nnsc1Cl`, with 10.3%; and `Cc1noc(OCc2csc(C)n2)n1`, with -2.54%; and `CSCCC(=O)N1CCCC(c2ncc[nH]2)C1` (configuration not stated), with -1.64%. Then `COCCN(Cc1ccoc1)C(=O)CSc1ccc(F)cc1`, with 1.04%; and `O=C(C1CCN(c2ccnc3ccc(Br)cc23)CC1)N1CCOCC1`, with 15.6%; and `CC1c2ncc(Cn3cccn3)n2CCN1Cc1ccc(F)cc1` (configuration not stated), with -107%. Take `CS(=O)(=O)N1CCCC12CCCN(S(=O)(=O)c1ccc(F)cc1)C2` (configuration not stated): the cytotoxicity at 10 µM amounted to 0.442%.

Regarding `CC(=O)N1CC[C@H]2OCC[C@@]2(C(=O)NCc2cnc(C)cn2)C1`, the cytotoxicity at 10 µM is -106%. The same measure for `COc1ccc(-n2ncc3c2NC(=O)CSC3C(C)C)cc1` (configuration not stated): 17.4%; for `CN1CCC(NC(=O)Nc2ccc(Br)c(F)c2)C1=O` (configuration not stated): -147%; for `Cc1nc(CN2CCC(O)(c3ccccc3F)CC2)c2ccccn12`: 2.45%. As to `Cc1ccccc1-n1cnnc1SCCOCC1CCCO1` (configuration not stated), the cytotoxicity at 10 µM is -3.73%.

For `CCCn1nc2c(cc1=O)CN(CCS(C)(=O)=O)CC2`, the cytotoxicity at 10 µM was -8.87%. Then `Cc1cc(-c2nn(C)c(Cl)c2CN2CCOC(C(=O)O)C2)no1` (configuration not stated), with 4.04%; and `CNC(=O)CN1CCCC(Cc2ccccc2OC)C1` (configuration not stated), with -8.53%. On to `COc1cc(S(=O)(=O)N2CCc3cc(Br)ccc32)cc(C(=O)O)c1OC`, for which the cytotoxicity at 10 µM was -15.9%. The same measure for `NS(=O)(=O)N1CCc2ccc(NC(=O)Cc3ccccc3F)cc21`: 1.17%. Then `COCc1cc(CC2(NC3CCCCC3)COC2)no1`, with 0.66%.

With `O=C(O)[C@@H]1CN(CC(=O)N2CCCCC2)C[C@H]1c1ccc(F)cc1`, the cytotoxicity at 10 µM was -3.95%.

Regarding `O=C([C@H]1CN(Cc2nccs2)C[C@H]2OCC[C@@H]12)N1CCCC1`, the cytotoxicity at 10 µM is -94.1%. Then `O=C(O)c1cc(S(=O)(=O)Nc2ccccc2)cc2c1OCCO2`, with -9.26%; and `Nc1nc(CNc2ncnc3c2CCN(Cc2ccoc2)CC3)cs1`, with 1.63%; and `O=C(CN1CCCC1c1nc(Cc2ccc(F)cc2)no1)NC1CC1` (configuration not stated), with 20.6%. For `Cc1cccc(NC(=O)c2ccc(-n3cncn3)nn2)n1`, the cytotoxicity at 10 µM was -0.895%. The same measure for `Cc1nc(CNC(=O)NCCc2ccc(N(C)C)cc2)cs1`: -11.6%. The same measure for `Cn1nc(CNC(=O)C2COc3ccccc3O2)cc1C1CC1` (configuration not stated): 7.52%.

For `COC(=O)c1cccc(NCC(=O)NC(N)=O)c1`, the cytotoxicity at 10 µM is 6.88%. The same measure for `CC[C@@]1(O)CCN(C(=O)c2ccsc2)C[C@H]1O`: -9.35%; for `Cc1ccc(C(=O)N(C)Cc2ccc(Br)s2)c(=O)[nH]1`: 5.02%; for `O=C(Cn1ncc2c(c1=O)CCCCC2)Nc1cccc2[nH]ccc12`: 0.417%.

As for `c1coc(CNc2ncc3c(n2)C2(CCNC2)COC3)c1` (configuration not stated), the cytotoxicity at 10 µM was found to be 10.7%. Then `COc1ccc(N2CCC(NC(=O)c3ccc(C#N)cc3)CC2)cc1`, with -14.7%; and `Cn1ccnc1CCC1CCCCN1Cc1cnc(N2CCCC2)nc1` (configuration not stated), with 1.43%; and `CNC(=O)Cc1cc2nccc(-c3c(OC)cccc3OC)n2n1`, with -10.4%.

In the case of `Cc1cc(NC(=O)CCNC(C)(C)c2nc(C)c(C)s2)no1`, the cytotoxicity at 10 µM came out at 11.7%. Then `Cc1ccc(C(=O)N2CC[C@H]3[C@H]2CCN3CC2CCOCC2)cn1`, with -73.3%; and `CNC(=O)[C@H]1CC[C@@H]2[C@@H](CCN2CCOCc2ccccc2)O1`, with -109%; and `NC(=O)CN1CCC(Nc2ccnc3ccc(Cl)cc23)CC1`, with 31.8%. The same measure for `CS(=O)(=O)c1ccc(OCCNCc2cccc(O)c2)cc1`: 2.21%. The same measure for `CCc1nsc(N2CCCN(C(=O)c3ccc(OC)cc3)CC2)n1`: 4.05%; for `O=C(COCC1CC1)Nc1cc(-c2ccc(Br)s2)n[nH]1`: -155%; for `Cc1ccc(NC2CCN(C(=O)CCCn3ccnc3C)CC2)nn1`: -11.8%. Turning to `CC(=O)N1CCCN(C(=O)c2ccc(Cn3ccccc3=O)o2)CC1`, the cytotoxicity at 10 µM is -1.4%. Then `CN(C)C[C@@H]1OC[C@H]2CN(Cc3ccoc3)CC[C@H]21`, with -131%; and `CCCc1n[nH]cc1C(=O)N1CCCC(c2nccn2CC2CC2)C1` (configuration not stated), with 1.1%. Regarding `N#Cc1ccc(CN2CCN(C(=O)CCn3cncn3)CC2)cc1`, the cytotoxicity at 10 µM was -7.06%.

As for `CC(C)NC(=O)c1ccc(NC(=O)NC(C)c2ccccn2)cc1` (configuration not stated), the cytotoxicity at 10 µM was 9.44%. The same measure for `O=C(CCn1cc(Cl)cn1)N1CCC2(CC1)OCCCC2O` (configuration not stated): -135%. The same measure for `COCCN(Cc1cnn(C)c1)c1nc(C)nc2sccc12`: -138%. The same measure for `Cc1nnc(SCCCNc2cc(C3CC3)ncn2)s1`: 19.8%. Turning to `c1cc(N2CCOCC(Cc3ccc4[nH]ccc4c3)C2)ncn1` (configuration not stated), the cytotoxicity at 10 µM is -15.9%.

Regarding `CCCc1cc(NCCn2cccn2)n2nccc2n1`, the cytotoxicity at 10 µM was found to be 0.988%. Then `CCOc1ccccc1-c1noc(CN2CCCC(O)C2)n1` (configuration not stated), with -3.85%. The same measure for `Cc1[nH]c2ccc(C#N)cc2c1CCNc1ncnc2c1CCNCC2`: -11.2%.

Regarding `CN(C)C(=O)CCNC(=O)Nc1cccc(Cl)c1-n1cccn1`, the cytotoxicity at 10 µM was determined as 0.399%.

Turning to `CN(C)C(=O)CN1CCn2cc(Cn3cccn3)nc2C1`, the cytotoxicity at 10 µM stood at 4.96%. With `CCn1cnnc1CNC(=O)N1CCCN(C(C)=O)CC1`, the cytotoxicity at 10 µM was found to be 1.18%. The same measure for `COc1ccc(N2CCC(N(C)C(=O)Nc3ccncc3)CC2)cc1`: 3.12%. The same measure for `Oc1ccc([C@H]2Oc3cc(O)cc(O)c3C[C@@H]2O)cc1`: 4.94%. The same measure for `O=C(Cc1ccccn1)N1CCN2C[C@H](OCCN3CCCC3)C[C@H]2C1`: -77.2%.

Regarding `CN(C(=O)c1ccco1)c1nc2c(s1)CCCC2`, the cytotoxicity at 10 µM is 13.7%. The same measure for `O=C(c1c2c(N3CCOCC3)ncnc2n2ccccc12)N1CCCC1`: -1.52%; for `Cc1ccc(C(=O)N2C[C@H]3CC[C@@H](C2)N(Cc2ccccc2)C3)cn1`: -140%; for `NC(=O)c1cn[nH]c1C1CCCN1C(=O)COc1ccccc1` (configuration not stated): -3.93%.

As for `O=C(c1cc(C2CC2)nc2onc(-c3ccccc3)c12)N1CC(O)C1`, the cytotoxicity at 10 µM was -50.5%. Then `O=c1[nH]c(-c2ccccc2F)nc2c1CCNC2`, with -2.72%.

For the molecule `COc1cccc(NC(=O)Nc2ccc3c(c2)CC(=O)N3)c1`, the cytotoxicity at 10 µM is -2.35%. As to `NC(=O)c1ccnc(N2CCN(Cc3ccc(F)cc3Cl)CC2)c1`, the cytotoxicity at 10 µM turned out to be 40.8%.

On to `CN(C)CCOCC1CN(Cc2ccsc2)Cc2nnn(C)c21` (configuration not stated), for which the cytotoxicity at 10 µM is 14.1%.

In the case of `CCC(C)n1cnc(S(=O)(=O)N(C)c2cccnc2N(C)C)c1` (configuration not stated), the cytotoxicity at 10 µM is -3.08%. Then `Cc1noc(C)c1CN(C)C(=O)CCOc1ccc(Cl)cc1`, with -2.51%; and `Nc1nc(C2CCN(C(=O)c3cscn3)CC2)cs1`, with 3.32%. The same measure for `Cc1ccc(CCN2C(=O)CC[C@H]3CN(Cc4cnn(C)c4)CC[C@H]32)o1`: -2.19%; for `CCOCC1(CNCc2cc(O)c3cc(C)ccc3n2)CC1`: -9.19%. The same measure for `CC1(C)[C@H](Cc2cc(CN3CCCCC3)on2)C[C@@H]1NC(=O)C1CC1`: -8.17%; for `O=C(NCCNc1ccc(C(F)(F)F)cn1)c1ccc(F)cc1Cl`: -7.65%. As for `COc1ccc(NC(C)c2ccc(C#N)cc2)cc1N1CCCC1=O` (configuration not stated), the cytotoxicity at 10 µM is -7.43%. The same measure for `Cc1ccc(NC(=O)c2cc3c(=O)n(C)c(=O)n(C)c3nc2C)cc1Cl`: -7.15%.

With `CCC1=N[C@@]2(CC[C@@H]3CN(CC4CC4)C[C@@H]32)C(=O)N1C`, the cytotoxicity at 10 µM is 0.153%.

Turning to `COCCN(CC(C)C)c1cc(C)ncn1`, the cytotoxicity at 10 µM was found to be 1.38%. The same measure for `N#CC1COCCN1C(=O)c1cccc2cc[nH]c12` (configuration not stated): 7.1%. Take `CCCN(CC1COc2ccccc2O1)C(=O)C1=NN(C)C(=O)CC1` (configuration not stated): the cytotoxicity at 10 µM was -41%.

With `CC(C)n1cc(CN2CCCN(C(=O)c3cccnc3O)CC2)cn1`, the cytotoxicity at 10 µM worked out at 4.29%. Then `COc1cccc2c1N(Cc1noc(C(C)(C)C)n1)CCC2`, with 10.9%; and `Cc1nc(C2CCCN(C(=O)c3sccc3C3CC3)C2)no1` (configuration not stated), with -3.74%. Then `Cn1cnc2c1CCN(Cc1csc(C3CCCC3)n1)C2`, with -12.3%. On to `COc1ccc(Cl)cc1NCc1cc(C)on1`, for which the cytotoxicity at 10 µM was -7.13%. The same measure for `CN(C)C(=O)COC[C@]12COC[C@H]1CN(CC1CCC1)C2`: -6.07%.

With `Cc1nc(C2CCCN(C(=O)c3ccc(OCC4CC4)cc3)C2)no1` (configuration not stated), the cytotoxicity at 10 µM is -7.69%. Then `COCC(=O)N1CC[C@@H](N2CCOCC2)[C@@H]1Cc1ccccc1`, with -3.06%.

The values above are taken from ChEMBL document CHEMBL4513216, “Probing the Open Global Health Chemical Diversity Library for Multistage-Active Starting Points for Next-Generation Antimalarials” (ACS Infect Dis, 2020).
